Compound activity (PubChem)
DENV2 CPE rescue = inhibitors of DENV2 cytopathic effect, primary screen, cell-based, plate reader, single concentration. AID 651640, 2012. 1.7% of 350,000 active. DENV2-infected cells, cytopathic effect rescue. CPE inhibition, % at 9.99 µM; in the data active = CPE inhibition above about 20%, passing the limit was not always enough; inconclusive = no clear call, values can overlap the other calls; tested in BHK-21 cells;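 also: 0% = median of neutral control wells and 100% = median of positive control wells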
XiGFP reactiv = activators of inactive X chromosome reactivation, primary screen, imaging, XiGFP fibroblasts, GFP high-content imaging, set 2. 0.055% of 360,000 active. XiGFP mouse fibroblasts, % GFP-positive cells imaging, 3 d; cells co-treated with 5-aza-dC sensitizer; scaled so ellipticine positive control = 100%. activation, % at 7.58 µM;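 active = mean normalized replicate activation at least 10% and every replicate at or above 10%; inconclusive = only one of the two criteria met; inactive = mean below 10% and not all replicates reach 10%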;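 also: 0% = median of on-plate neutral control wells and 100% = ellipticine 6 µM median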
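assay system = SV40-immortalized XiGFP fibroblast cells, line 68-5-11 | buffer or medium = DMEM plus 5-aza-dC sensitizer | doses = single-point pinned compound dosing | times = 3-day compound exposure, then 15 min fixation at room temperature | benchmarks = positive control ellipticine, 6 µM final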
E-sel inducer = E-selectin induction in HUVECs, primary screen, imaging, HUVEC, immunofluorescence imaging, single point | P16581 | normalized: neutral wells 0, TNF-alpha wells 100 | activation, % at 7.58 µM | 0.37% of 260,000 active | AID 686992, 2013;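 active = mean E-selectin-positive cell signal at least 10% of the positive control, reached in at least 60% of replicates, without over 20% cell loss; inconclusive = no rule given, readout overlaps actives, possibly toxicity-flagged; inactive = the rest, including those meeting only one limit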
Target sequence (P16581 whole entry, looked up): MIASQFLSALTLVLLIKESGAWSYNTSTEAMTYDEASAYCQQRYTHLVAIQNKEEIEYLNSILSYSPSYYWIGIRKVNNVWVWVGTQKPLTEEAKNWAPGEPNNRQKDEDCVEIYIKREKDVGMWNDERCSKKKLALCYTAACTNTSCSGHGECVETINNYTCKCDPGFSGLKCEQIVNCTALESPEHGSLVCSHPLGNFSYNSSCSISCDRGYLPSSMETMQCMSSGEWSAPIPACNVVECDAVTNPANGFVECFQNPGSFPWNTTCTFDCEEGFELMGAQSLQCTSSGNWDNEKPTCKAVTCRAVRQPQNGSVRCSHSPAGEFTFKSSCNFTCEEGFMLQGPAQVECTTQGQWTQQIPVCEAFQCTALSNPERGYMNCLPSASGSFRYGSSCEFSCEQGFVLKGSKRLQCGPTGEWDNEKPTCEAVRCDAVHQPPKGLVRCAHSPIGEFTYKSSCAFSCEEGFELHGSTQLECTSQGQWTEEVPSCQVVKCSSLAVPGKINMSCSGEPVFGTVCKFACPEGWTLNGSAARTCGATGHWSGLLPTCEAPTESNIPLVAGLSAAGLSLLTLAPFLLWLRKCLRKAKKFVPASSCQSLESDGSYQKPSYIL
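System: HUVEC / Compound: single concentration / Signal: immunofluorescence imaging / Read-out: percent E-selectin-positive cells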
S100A4 inh HTS = inhibitors of S100A4-myosin IIA peptide binding, primary screen, biochemical, fluorescence polarization, TAMRA-MyoIIA peptide. Protein S100-A4 (Homo sapiens), P26447. inhibition, % at 10.7 µM. 0.14% of 360,000 active;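 active = mean inhibition of at least 70% across replicates, with every replicate also reaching that level; inconclusive = mean inhibition reaches 70% but some replicates fall short; inactive = mean inhibition below 70%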
Target sequence (P26447 whole entry, looked up): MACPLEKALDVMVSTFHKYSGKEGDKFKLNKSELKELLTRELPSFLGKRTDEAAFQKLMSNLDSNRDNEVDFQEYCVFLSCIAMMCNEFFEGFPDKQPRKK
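Material: S100A4 monomer (human). Medium: Calcium-containing HEPES buffer, pH 7.2. Probe or stimulus: labelled myosin peptide probe, 5 nM. Compound dosing: one concentration per compound. Timing: polarization read 5 min after assay mix addition, stable 5–60 min. Benchmarks: DMSO as neutral control, TFP as positive control.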
* hit, by the source's call; ? = inconclusive; . = no result given; ! = not confirmed by another sample. Hits are enriched below; roughly 2% of the tested compounds scored in any of these assays.

SMILES | DENV2 CPE rescue | XiGFP reactiv | E-sel inducer | S100A4 inh HTS
CNC[C@H]1Oc2c(NC(=O)c3ccc(-c4nccs4)cc3)cccc2C(=O)N([C@H](C)CO)C[C@H]1C | 40.8* | -0.2 | 0.0 | -24.4
COc1ccccc1Cn1c(=S)[nH]c2cc(C(=O)N3CCC(C(N)=O)CC3)ccc2c1=O | -3.0 | 0.2 | . | -1.1
C/C=C\C(=O)Nc1cccc(C2=NOC3(C2)C[C@@H](C(N)=O)N(C(=O)c2ccc(OC)cc2)C3)c1 (stereo partly drawn) | 22.1* | -0.1 | -0.2 | 12.4
Cc1ccc(S(=O)(=O)N(C)C[C@H]2OCCCC[C@@H](C)Oc3ccc(NS(=O)(=O)c4c(C)noc4C)cc3C(=O)N([C@@H](C)CO)C[C@H]2C)cc1 | 12.5 | -0.1 | -0.1 | 94.2*
C[C@H]1CCCCO[C@H](CN(C)C(=O)Nc2ccc3c(c2)OCO3)[C@@H](C)CN([C@@H](C)CO)C(=O)c2cc(NC(=O)NC3CCCCC3)ccc2O1 | 85.4* | 0.0 | 0.0 | .
C/C=C/c1ccc(C2[C@@H]3CN(C(=O)Nc4ccc5c(c4)OCO5)C[C@H]2N3)cc1 (stereo partly drawn) | 27.2*! | 0.2 | 0.1 | .
Cc1cc(OCC(O)CNC(C)c2ccccc2)ccc1C(C)C (stereo not drawn) | 39.2* | 0.1 | 0.2 | -5.1
O=C(C[C@@H]1C[C@H]2c3cc(NC(=O)C4CCC4)ccc3O[C@H]2[C@H](CO)O1)NCc1ccccc1 | -1.3 | 0.3 | -0.5 | 7.6
C[C@H]1CCCCO[C@@H](CN(C)C(=O)Nc2cccc3ccccc23)[C@@H](C)CN([C@@H](C)CO)C(=O)c2cc(NC(=O)Cc3ccccc3)ccc2O1 | 83.4* | -0.3 | -0.1 | 7.2
O=C(COc1ccc(F)cc1)Nc1ccc2c(c1)OCCO2 | 102.2* | 0.3 | -1.6 | -5.0
C[C@H](CO)N1C[C@H](C)[C@@H](CN(C)S(=O)(=O)c2cccs2)Oc2ccc(NC(=O)CCN3CCOCC3)cc2C1=O | -1.1 | -1.3 | 62.9* | -0.9
COc1ccc(CNC(=O)COC(=O)CN2C(=O)NC3(CCCC3)C2=O)cc1 | 28.8* | 0.1 | -0.8 | -3.4
CCC(=O)N1C[C@@H](C)[C@@H](OC)CN(C)C(=O)c2cc(NC(=O)c3cnccn3)ccc2OC[C@@H]1C | 3.9 | 0.0 | -0.1 | 9.4
Cc1ncc([N+](=O)[O-])n1Cc1ccccc1 | 50.5* | 0.2 | . | -1.4
COC(=O)c1cc2ccsc2n1Cc1cccc(F)c1 | 0.1 | 0.0 | . | -1.2
CC(C)NC(=O)Nc1ccc2c(c1)C(=O)N([C@H](C)CO)C[C@@H](C)[C@H](CN(C)S(=O)(=O)c1ccccc1)OCCCC[C@@H](C)O2 | -2.9 | 0.1 | 0.2 | 120.9*
O=C(C[C@@H]1CC[C@@H]2[C@H](COC[C@@H](O)CN2C(=O)c2ccc3c(c2)OCO3)O1)NCCN1CCCC1 | -4.0 | 0.0 | 0.2 | 72.7*
CC1(C(=O)NS(=O)(=O)c2ccc(Cl)cc2)CCN1C(=O)COc1ccc(Cl)cc1 (stereo not drawn) | 1.5 | 0.3 | 0.0 | 5.6
COc1ccc2c3c(n(C)c2c1)[C@H](CO)N(C(=O)C1CCCC1)CC31CN(C(=O)Nc2cccc(F)c2)C1 | -10.4 | 0.0 | 0.4 | -1.1
CCc1ccc2nc(N(CCN(C)C)C(=O)c3ccc4ncsc4c3)sc2c1 | -11.9 | 0.0 | 0.0 | 4.6
Cc1ccc(C2(C)NC(=O)N(CC(=O)Nc3ccccc3C(=O)NC3CCCC3)C2=O)cc1 (stereo not drawn) | 62.2* | -0.1 | 0.2 | -2.0
CCC(=O)N1CC2(C1)[C@H](c1ccccc1)[C@@H](CO)N2C(=O)NC(C)C | 29.1* | 0.1 | 0.0 | 3.3
C[C@@H]1CN([C@@H](C)CO)C(=O)c2cc(NC(=O)Nc3ccc(F)cc3)ccc2O[C@@H](C)CCCCO[C@H]1CN(C)Cc1ccc(C(F)(F)F)cc1 | -1.2 | 0.1 | . | 0.3
CCCCC(=O)OCc1c(-c2ccccc2)ncc2ccccc12 | -1.1 | 0.1 | 0.0 | 1.3
O=C(C[C@@H]1CC[C@@H]2[C@H](COC[C@H](O)CN2C(=O)c2ccc3c(c2)OCO3)O1)NCCN1CCCC1 | 30.5* | 0.0 | 0.1 | -58.8
SMILES | DENV2 CPE rescue | XiGFP reactiv | E-sel inducer | S100A4 inh HTS
CC1(C)C(=O)N(c2ccccc2)C(=O)c2ccccc21 | -1.9 | 0.0 | 52.5* | 0.0
COc1ccc(S(=O)(=O)Nc2cccc3c2O[C@H](CN(C)C(=O)Nc2cccc4ccccc24)[C@@H](C)CN([C@@H](C)CO)C3=O)cc1 | . | -0.4 | -7.1 | .
O=c1[nH]c(=S)n2c(c1-c1ccccc1)OC(CBr)C2 (stereo not drawn) | ? | 0.0 | . | 13.7
O=C(C[C@@H]1C[C@H]2c3cc(NC(=O)Nc4ccccc4)ccc3O[C@H]2[C@@H](CO)O1)NCc1ccncc1 | -3.8 | 0.4 | -0.3 | -0.3
Nc1ccc(-c2nc3ccc(N)cc3[nH]2)cc1 | -5.9 | 0.1 | -0.1 | 5.5
C[C@H](CO)N1C[C@H](C)[C@@H](CN(C)C(=O)NC2CCCCC2)OCCCC[C@H](C)Oc2ccc(NC(=O)NC3CCCCC3)cc2C1=O | -8.8 | 0.2 | -0.3 | -1.0
CCOC(=O)N1CCN(C(=O)C[C@@H]2C[C@@]3(C(=O)OCC)CCCC=C3N(CCc3ccc(OC)c(OC)c3)C2=O)CC1 | -9.4 | 0.4 | -0.4 | -0.6
CCN(CC)CCOC(=O)c1ccc(NC(=O)/C=C/c2cccs2)cc1 | -5.4 | 0.1 | 0.2 | 9.5
O=C(COCc1ccccc1)N[C@@H]1c2ccccc2CC[C@H]1OCc1ccccc1 | -1.7 | 0.0 | -0.1 | 0.6
C[C@@H]1CN([C@@H](C)CO)C(=O)c2cc(NC(=O)Cn3cnnn3)ccc2O[C@@H]1CN(C)Cc1ccc(Cl)c(Cl)c1 | 51.7* | 0.0 | . | -27.3
Cc1ccc(N2C3=C(C(=O)CC(C)(C)C3)C(c3cn(C)nc3C)C3=C2CC(C)(C)CC3=O)cc1 | -1.5 | -0.1 | -0.2 | 112.2*
C/C=C/c1ccccc1[C@H]1[C@@H](CO)N(C(=O)NC2CCCC2)[C@H]1C#N | 2.0 | 0.0 | 0.0 | 4.5
CCCCCOCC1CC(C/C(C)=N/NC(N)=S)C(=O)O1 (stereo not drawn) | -13.4 | 0.0 | . | -9.6
CCOC(=O)c1cnc2c(c(C3CC3)nn2C)c1N1CCOCC1 | 6.3 | 0.1 | 29.0* | 0.5
COc1cc(NC(=O)CSCC(=O)N(C)C2CCCCC2)cc(OC)c1 | ? | -0.1 | -0.1 | 1.5
C[C@@H]1CCCCO[C@@H](CN(C)C(=O)NC2CCCCC2)[C@H](C)CN([C@H](C)CO)C(=O)c2cc(NC(=O)Nc3ccc(F)cc3)ccc2O1 | -5.5 | 0.9 | . | -1.9
CO[C@@H]1CN(C)C(=O)c2cc(NC(=O)c3ccccc3F)ccc2OC[C@@H](C)N(C(C)=O)C[C@H]1C | -1.0 | 0.2 | 0.0 | 22.1
